Active and inactive are the calls of the source. The calls are words filed in the database; no cut-off is given here.
Tests used:
Sphaerechinus granularis [1] = assay: Inhibition of sea urchin egg fertilization after 10 mins; type: functional
How it was run: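 Sphaerechinus granularis eggs, each experiment using eggs from a single female, about 50,000 eggs/ml. Eggs were treated 10 min with compound in MeOH-H2O (20:80), diluted five-fold with filtered sea water and fertilized. Controls were handled the same way. Cleavage was checked by light microscopy in vivo at 10 min and 2 h. Values are given as LD50 (M).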

Cladosporium cucumerinum = assay: Antifungal activity against Cladosporium cucumerinum; type: functional
How it was run: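 Direct bioautography on TLC: samples spotted on TLC plates, then sprayed with a suspension of Cladosporium cucumerinum. Activity is recorded as the minimum inhibition dose in μg spotted.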

Sphaerechinus granularis [2] = assay: Inhibition of sea urchin egg fertilization at <10 uM after 10 mins

SMILES	LD50 (Sphaerechinus granularis [1])	MIC (Cladosporium cucumerinum)	Activity (Sphaerechinus granularis [2])
CC(C)[C@@H](O)CC[C@@H](C)[C@H]1C[C@@H](O)[C@@H]2[C@]1(C)CC[C@@H]1[C@@]3(C)CC[C@H](O)[C@H](O)[C@@H]3[C@@H](O)C[C@]12O	1 ×10⁻⁶ M	–	–
CC(C)[C@@H](O)CC[C@@H](C)[C@H]1C[C@@H](O)[C@@H]2[C@]1(C)CC[C@@H]1[C@@]3(C)CC[C@H](O)C[C@@H]3[C@@H](O)C[C@]12O	–	3 µg	inactive
CO[C@H]1[C@H](O[C@H]2[C@H](OCC[C@@H](CC[C@@H](C)[C@H]3[C@@H](O)[C@@H](O)[C@@H]4[C@]3(C)CC[C@@H]3[C@@]5(C)CC[C@H](O)[C@H](O)[C@@H]5[C@@H](O)C[C@]34O)C(C)C)OC[C@@H](O)[C@@H]2O)OC[C@@H](O)[C@@H]1O [HALITYLOSIDE A]	1 ×10⁻⁵ M	40 µg	–
CO[C@H]1[C@H](O[C@H]2[C@H](OCC[C@@H](CC[C@@H](C)[C@H]3[C@@H](O)[C@@H](O)[C@@H]4[C@]3(C)CC[C@@H]3[C@@]5(C)CC[C@H](O)C[C@@H]5[C@@H](O)C[C@]34O)C(C)C)OC[C@@H](O)[C@@H]2O)OC[C@@H](O)[C@@H]1O [HALITYLOSIDE B]	1 ×10⁻⁵ M	–	–
CO[C@H]1[C@H](O[C@H]2[C@H](O[C@@H](CC[C@@H](C)[C@H]3C[C@@H](O)[C@@H]4[C@]3(C)CC[C@@H]3[C@@]5(C)CC[C@H](O)[C@H](O)[C@@H]5[C@@H](O)C[C@]34O)C(C)C)O[C@@H](CO)[C@@H]2O)OC[C@@H](OC)[C@@H]1O [HALITYLOSIDE D]	1 ×10⁻⁶ M	–	–
CO[C@H]1[C@H](O[C@H]2[C@H](O[C@@H](CC[C@@H](C)[C@H]3C[C@@H](O)[C@@H]4[C@]3(C)CC[C@@H]3[C@@]5(C)CC[C@H](O)C[C@@H]5[C@@H](O)C[C@]34O)C(C)C)O[C@@H](CO)[C@@H]2O)OC[C@@H](OC)[C@@H]1O [HALITYLOSIDE E]	1 ×10⁻⁷ M	10 µg	–
CO[C@H]1[C@H](O[C@H]2[C@H](O[C@@H](CC[C@@H](C)[C@H]3C[C@@H](O)[C@@H]4[C@]3(C)CC[C@@H]3[C@@]5(C)CC[C@H](O)C[C@@H]5[C@H](O)C[C@]34O)C(C)C)O[C@@H](CO)[C@@H]2O)OC[C@@H](OC)[C@@H]1O [HALITYLOSIDE F]	1 ×10⁻⁶ M	5 µg	–

From ChEMBL document CHEMBL1148177, “Starfish saponins, Part 50. Steroidal glycosides from the Okinawan starfish Nardoa tuberculata” (1993)
